# The list is not random: actives were taken first. Their share in the collection is about 8.7%.
# PostGolgi ctrl = growth inhibition of yeast control strain, primary screen, counter-screen for post-Golgi transport modulator project. efflux-deficient yeast background strain, growth absorbance A615, 16 h. inhibition, % at 10 µM. actives 5% (n = 98,000). AID 738, 2007
# PTK2B oligo ant = antagonists of Pyk2 self-association, primary screen, Q293 cells, FERM NanoBiT luminescence, HTS; actives 0.83% (n = 99,000); stronger effect = lower value; z-score (the deposit names both 25 µM and 10 µM); Protein-tyrosine kinase 2-beta (Homo sapiens), Q14289;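 active means Z-score of -3 or lower, scaled per plate to the spread of control and sample wells; inactive means z-score above -3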;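 further: negative z-score means lost luminescence so less FERM oligomerization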
# Target sequence (Q14289 whole entry, looked up): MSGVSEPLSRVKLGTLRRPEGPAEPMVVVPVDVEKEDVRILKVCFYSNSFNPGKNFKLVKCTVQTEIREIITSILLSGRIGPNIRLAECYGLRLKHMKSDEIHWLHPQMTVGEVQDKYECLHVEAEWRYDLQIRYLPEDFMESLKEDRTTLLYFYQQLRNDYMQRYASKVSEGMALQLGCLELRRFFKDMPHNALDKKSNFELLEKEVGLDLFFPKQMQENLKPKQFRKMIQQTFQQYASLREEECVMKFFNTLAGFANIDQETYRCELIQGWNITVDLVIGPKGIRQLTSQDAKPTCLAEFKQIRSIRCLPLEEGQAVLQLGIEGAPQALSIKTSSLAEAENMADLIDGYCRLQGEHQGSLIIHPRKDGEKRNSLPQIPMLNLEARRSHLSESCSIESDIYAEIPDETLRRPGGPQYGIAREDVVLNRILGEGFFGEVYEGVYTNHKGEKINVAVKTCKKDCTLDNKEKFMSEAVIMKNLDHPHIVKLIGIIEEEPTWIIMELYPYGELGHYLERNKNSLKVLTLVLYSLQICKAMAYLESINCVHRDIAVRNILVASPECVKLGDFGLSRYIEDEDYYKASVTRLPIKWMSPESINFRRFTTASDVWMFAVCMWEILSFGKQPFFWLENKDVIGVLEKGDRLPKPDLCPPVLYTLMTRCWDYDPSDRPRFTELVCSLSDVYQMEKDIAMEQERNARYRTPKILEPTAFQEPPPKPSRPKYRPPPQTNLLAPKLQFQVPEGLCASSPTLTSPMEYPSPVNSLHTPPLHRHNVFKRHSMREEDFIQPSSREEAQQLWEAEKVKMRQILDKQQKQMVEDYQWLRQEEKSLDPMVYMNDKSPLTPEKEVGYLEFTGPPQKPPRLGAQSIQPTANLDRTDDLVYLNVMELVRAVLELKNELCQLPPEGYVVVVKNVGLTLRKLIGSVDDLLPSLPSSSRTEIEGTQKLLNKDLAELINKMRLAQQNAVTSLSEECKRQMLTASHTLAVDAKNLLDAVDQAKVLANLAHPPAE
# Ecoli WT expand = growth inhibitors of wild-type E. coli, primary screen, strain BW25113, expanded library, OD600. growth inhibition, % at 100 µM. actives 0.15% (n = 98,000). OD600 absorbance;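 active means growth inhibition above about 50% at one test dose, limit read from the data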;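 further: growth measured after 20 h incubation at 37 °C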
# Ecoli tolC = growth inhibitors of E. coli tolC mutant, primary screen, strain BW25113 ΔtolC::kan, 384-well | OD615 | growth inhibition, % at 10 µM (by protocol) | actives 2.2% (n = 65,000);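 active means growth inhibition at or above a cutoff equal to the mean over every tested compound plus 3 SD, cut at about 60% in these data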;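 further: growth measured after 20 h incubation at 37 °C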
#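 Signal: optical density read at 615 nm; Assay system: E. coli ΔtolC::kan strain BW25113; Times: 20 h incubation with compound, 37 °C; Dosing: 10 µM final, single dose.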
# Cav32 inh = Cav3.2 calcium influx blockers – cell-based, Fluo-4 calcium fluorescence, FDSS, MLSMR library, primary screen; B-score at 10 µM; Cav3.2-expressing cells; stronger effect = lower value; actives 4% (n = 100,000);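 active means single-dose well whose peak fluorescence ratio is a statistical outlier from its plate by either plate-standardised score or position-corrected B-score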
# PostGolgi yeast = phenotypic screen on post-Golgi transport, primary screen | inhibition, % at 10 µM | post-Golgi transport phenotypic cell assay | AID 739, 2007 | actives 0.9% (n = 98,000);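 further: yeast cells grown in 1536-well plates; yeast grown about 18 h at 30C before absorbance read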
# Numbers stand for hits; 0 = inactive; - = not tested or not shown. Unless noted, no stated cut-off is given here; in the data, active means inhibition above about 30%; inactive means the rest.
SMILES,PostGolgi ctrl,PTK2B oligo ant,Ecoli WT expand,Ecoli tolC,Cav32 inh,PostGolgi yeast
O=C(OCc1ccccc1)C1CCCN1C(=O)c1ccccc1[N+](=O)[O-] (configuration not stated),0,0,0,-,0,0
CC(=O)Oc1ccc2ccccc2c1C(NC(=O)Cc1ccccc1)c1ccccc1 (configuration not stated),0,-4,0,-,0,0
COCCn1c(SCC(=O)NCC2CCCO2)nc2c(c1=O)SC(C)C2 (configuration not stated),0,-,0,0,0,0
CN(C)c1ccc(C(=O)C(O)c2ccc(C(C)(C)C)cc2)cc1 (configuration not stated),0,0,0,0,0,0
Cc1cccc(C)c1NC(=O)Cn1c(=O)n(CCCC(=O)NCc2ccco2)c(=O)c2sccc21,0,0,0,0,0,0
Cc1onc(-c2c(F)cccc2Cl)c1C(=O)Nc1nnc(C2CC2)s1,0,0,0,0,0,0
Cc1ccc(-c2noc(CN3CCCCC3)n2)cc1,0,0,0,-,0,0
COCCSc1ccccc1C(=O)NCc1ccco1,0,0,0,0,0,0
CC1(C)Cc2c(C#N)c(N3CCN(C(=O)c4ccccc4)CC3)nc(-c3ccco3)c2CS1,35,0,0,0,0,0
Clc1ccc2nc(CN3CCCc4ccccc43)cn2c1,0,0,0,61,0,0
COCCn1c(C)cc(C(=O)COC(=O)c2n[nH]c3ccccc23)c1C,0,0,0,0,0,0
CCCCOC(=O)Cn1c(=O)n(CC(=O)OCCCC)c2ccccc21,0,0,0,-,-6.37,0
O=C(c1cc(-c2cccs2)nc2ccccc12)N1CCN(S(=O)(=O)c2cccc(F)c2)CC1,0,0,0,-,0,0
COc1cc2[nH]c(=S)n(NC(=O)CC(C)C)c(=O)c2cc1OC,0,0,0,0,0,0
CC1CCCCN1C(=O)Cn1cc(/C=C2/C(=O)Nc3ccccc32)c2ccccc21 (configuration not stated),77,-,0,-,0,61
CO/N=C(/CS(=O)Cc1ccccc1Cl)c1ccc(Cl)cc1Cl (configuration not stated),30,0,0,-,0,0
COc1ccccc1C(=O)Nc1ccc(S(=O)(=O)Nc2cc(C)on2)cc1,0,0,0,0,0,0
CC(C)c1ccc(/C=N/n2nnnc2Nc2ccccc2)cc1,0,0,0,-,0,0
O=C(Nc1cccn2ncnc12)c1ccc(Cl)cc1Cl,0,0,0,-,0,0
CN(CC(=O)N1CCN(C2CCCCC2)CC1)S(=O)(=O)c1cccc2nsnc12,0,0,0,0,0,0
CCCc1cc(C(=O)Cc2ccc(F)cc2)c(O)cc1O,52,0,0,0,0,0
CCC(=O)OCc1c(C(F)(F)F)nn(C)c1Sc1ccc(F)cc1,0,0,0,-,-7.53,0
COC(=O)C1=NN(C(=O)c2ccc(Cl)cc2)C(O)(c2ccccc2)C1 (configuration not stated),0,0,0,-,0,0
Cc1cccc(NS(=O)(=O)c2ccc3c(c2)OCCO3)c1,0,0,0,-,0,0
C/C(=N\NC(=O)c1ccc(Cl)c(Cl)c1)c1cccc(NC(=O)C(C)C)c1,0,0,0,-,-7.1,0
SMILES,PostGolgi ctrl,PTK2B oligo ant,Ecoli WT expand,Ecoli tolC,Cav32 inh,PostGolgi yeast
COC(C/C=C\[C@@H](O)COCc1ccccc1)OC,-,-,-,-,0,-
Cc1n[nH]c(C)c1Sc1ccccc1N=Cc1cc(Cl)cc([N+](=O)[O-])c1O,0,0,0,-,-6.9,0
Cc1ccc(C(=O)Nc2ccc(S(=O)(=O)N3CCN(C)CC3)cc2)cc1,-,0,-,-,0,-
COc1cc(OC)c(NC(=O)CCc2nc(-c3ccc(C)cc3)no2)cc1Cl,0,0,0,0,0,0
CC1CCc2nc(NC(=O)CN3CCN(c4ccc(F)cc4)CC3)sc2C1 (configuration not stated),0,0,0,-,-5.04,0
N#Cc1ccc(NC(=O)Nc2ccc(Cl)cc2)cc1,74.4,0,0,89.9,0,0
C=CCSc1nc(C)c2cc(C)cc(C)c2n1,0,0,0,-,0,0
CO/N=C(/CNC(=O)c1ccccc1Cl)c1ccc(Cl)cc1,0,0,0,-,-,0
O=C(CSCc1ccc(Cl)cc1)NCc1ccc2c(c1)OCO2,0,0,0,-,-6.11,0
Cc1cccc(N2CCN(C(c3ccccc3)c3nnnn3C(C)(C)C)CC2)c1C (configuration not stated),-,0,-,-,-,-
COC(=O)C1=C(CSc2nccn2C)NC(=O)NC1c1cc(C)ccc1C (configuration not stated),0,0,0,-,0,0
CC1(C)CC(=O)C(C(=S)Nc2ccccc2)=C(NCCN2CCOCC2)C1,0,0,0,-,0,0
Cc1nn(Cc2ccccc2)c(C)c1C(=O)OCC(=O)c1cc(C)n(C2CC2)c1C,0,0,0,65.3,-4.75,0
CC(Oc1ccc(-c2ccccc2)c(F)c1)c1ccn(S(=O)(=O)c2ccc(Cl)cc2)n1 (configuration not stated),0,0,0,-,-5.1,0
O=C(Nc1nnc(-c2cccs2)o1)c1cccc(Oc2ccccc2)c1,0,-,0,97.0,-8.33,34.1
COc1ccccc1-c1nnc(NC(=O)c2ccc(S(=O)(=O)N(C)C)cc2)o1,0,0,0,96,0,0
CCCNC(=O)N1CCN(S(=O)(=O)c2ccc(C)cc2)CC1,0,0,0,0,0,0
COc1ccc(-n2c(-c3ccccc3)nc(=S)c3c2CCCC3)cc1,64.3,0,0,-,-,0
O=[N+]([O-])c1ccc(N/N=C/c2c[nH]c3ccccc23)cc1,91,0,0,-,0,99
Cc1ccccc1OCC(=O)N(Cc1nc(-c2ccccc2)no1)C(C)C,0,0,0,0,-4.3,0
COc1ccccc1NC(=O)C(C)NS(=O)(=O)c1ccc(Cl)cc1 (configuration not stated),0,0,0,0,0,0
O=C(CSc1ccc2ccccc2n1)N1CCC(c2noc3ccc(F)cc23)CC1,-,0,-,-,-6.5,-
CC(=O)N1CCc2cc(S(=O)(=O)Nc3cccc(C(F)(F)F)c3)ccc21,0,0,0,0,0,0
COc1c2ccoc2nc2c(OC)c(O)ccc12,-,-,-,-,0,-
CCN(CC)CCOc1c(Br)ccc2c1sc1nc3n(c(=O)c12)CCC3,0,0,0,0,0,0
SMILES,PostGolgi ctrl,PTK2B oligo ant,Ecoli WT expand,Ecoli tolC,Cav32 inh,PostGolgi yeast
N#Cc1cnn(-c2nc(SCc3ccccc3)nc3sc4c(c23)CCCC4)c1N,34,0,0,0,-5,0
Cc1cc(NC(=O)CCC(=O)N(Cc2ccco2)C(C(=O)NC2CCCC2)c2ccccc2C)no1 (configuration not stated),-,0,-,-,-7.4,-
Cn1c(SCC(=O)Nc2nc3c(s2)CCCC3)nnc1-c1ccccc1,0,0,0,0,-6.1,0
Cc1ccc(CSCCNC(=O)/C=C/c2ccc(Cl)cc2)cc1,0,0,0,-,0,0
COC(=O)CSc1nc(SCc2ccccc2Cl)nc2c1CCCC2,0,0,0,-,-5,0
CCN(CC)c1ccc(C2C(C(=O)OC(C)C)C(=O)CC(C)(O)C2C(=O)OC(C)C)cc1 (configuration not stated),0,0,0,-,-5.7,0
